Assay outcomes: PubChem BioAssay, several laboratories
Rows were chosen to be rich in hits. Some 2.4% of all compounds tested hit in one or more screens of this group.
TbMetRS inhib = T. brucei MetRS inhibitors, primary screen, biochemical, luminescence. purified T. brucei MetRS, ATP depletion, Kinase-Glo luminescence. inhibition, % at 11.9 µM. 360,000 compounds, 0.4% hits. AID 624268, 2012;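 active means inhibition above a per-plate cutoff of the control wells' mean inhibition plus 3 SD, cut at about 5.5% in these data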
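Measured by: Kinase-Glo luciferase luminescence reporting remaining unconsumed ATP. Material: purified T. brucei MetRS enzyme. Doses: 11.9 µM compound single dose, 0.9% DMSO. Medium: HEPES buffer containing pyrophosphatase, BSA, spermine, DTT. Times: 15 min preincubation, 2 h reaction, all 25 °C. Reagent: methionine, ATP and bulk E. coli tRNA.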
MC4R barr agon = MC4R agonists recruiting beta-arrestin, primary screen, cell-based, luminescence, agonist arm of biased-ligand search. U2OS MC4R beta-arrestin complementation; percent of melanotan II response, DMSO zero. activation, % at 8.9 µM. 360,000 compounds, 0.98% hits. AID 540308, 2011;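 active means activation above a per-plate cutoff, the mean activation of sample wells on that plate plus 3 SD, cut at about 8% in these data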
Target sequence (P32245 whole entry, looked up): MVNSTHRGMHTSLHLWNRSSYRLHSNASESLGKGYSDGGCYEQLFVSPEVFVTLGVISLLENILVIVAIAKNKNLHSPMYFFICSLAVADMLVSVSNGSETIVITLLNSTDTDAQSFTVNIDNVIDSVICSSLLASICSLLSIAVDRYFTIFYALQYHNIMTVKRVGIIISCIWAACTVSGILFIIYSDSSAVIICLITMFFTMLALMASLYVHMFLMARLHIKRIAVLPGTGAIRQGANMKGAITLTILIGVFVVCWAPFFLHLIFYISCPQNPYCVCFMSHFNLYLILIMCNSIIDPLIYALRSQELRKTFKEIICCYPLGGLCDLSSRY
MC4R antagonist = MC4R antagonists of cAMP signaling, primary screen, cell-based, TR-FRET, antagonist arm of biased-ligand search | AID 540295, 2011 | 360,000 compounds, 0.48% hits | inhibition, % at 6.5 µM | MC4R-expressing cells, MTII-stimulated cAMP, LANCE TR-FRET;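 active means inhibition above its plate's cutoff, the mean of tested wells on that plate plus 3 SD, cut at about 29% in these data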
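System: U2OS-MC4R stable cell line; Technique: Eu-cAMP/anti-cAMP TR-FRET, emission 671 nm; Repeats: single well per compound; Also added: Melanotan II; Dosing: one concentration, 6.5 µM nominal; Schedule: 30-min compound, 1-h challenge, 1-h detection, room temperature.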
H9c2 TAG inh = inhibitors of triacylglycerol accumulation, primary screen, cell-based, uHTS, fluorescence, H9c2. H9c2 cells, Nile Red lipid (TAG) fluorescence; cells loaded with 200 µM oleic acid. inhibition, % at 12.5 µM. 230,000 compounds, 0.66% hits. AID 651582, 2012;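 active means pattern-corrected inhibition of lipid staining of at least 50% with the nuclear-stain viability signal not falling by more than 50%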
NTR1 agonist = agonists of human NTR1, primary screen, imaging, U2OS cells, beta-arrestin-GFP, high content. Neurotensin receptor type 1 (Homo sapiens), P30989. NTR1-U2OS beta-arrestin-GFP spot imaging, agonist mode. activation, % at 20 µM. 330,000 compounds, 0.17% hits;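 active means activation at or above 40% of the spot to cytoplasm intensity ratio, with at least 20 cells analyzed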
aDG glyco act = activators of alpha-DG glycosylation, primary screen, uHTS, Pro5-aDG cells, AlphaScreen | AID 624168, 2012 | alpha-DG glycosylation AlphaScreen (IIH6); 0% Pro5, 100% B10-LARGE cell signal | activation, % at 10 µM | 360,000 compounds, 0.22% hits;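 active means activation of at least 8% versus controls, or a plate z-score of at least 8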;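 further: Pro5 are CHO cells carrying HIG-tagged alpha-DG that lacks glycosylation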
Numbers stand for hits.

Results for O=C(Nn1c(O)c(C=C2N=c3ccccc3=N2)sc1=S)c1ccccc1 ?
TbMetRS inhib: inactive; MC4R barr agon: inactive; MC4R antagonist: inactive; NTR1 agonist: inactive; aDG glyco act: inactive

Results for Cc1ccc(NC(=O)COC(=O)/C=C/c2cccc(Cl)c2)cc1S(=O)(=O)N1CCOCC1 ?
TbMetRS inhib: inactive; MC4R barr agon: inactive; MC4R antagonist: inactive; NTR1 agonist: inactive; aDG glyco act: inactive

Results for CCOc1ccc(Nc2oc(-c3ccco3)nc2C#N)cc1 ?
TbMetRS inhib: inactive; MC4R barr agon: inactive; MC4R antagonist: inactive; H9c2 TAG inh: inactive; NTR1 agonist: inactive; aDG glyco act: inactive

What do the screens show for `COc1ccc(CCN(C(=S)Nc2ccccc2)C2CC(=O)N(c3ccccc3)C2=O)cc1` (centres undefined)?
TbMetRS inhib: 16; MC4R barr agon: inactive; MC4R antagonist: inactive; H9c2 TAG inh: inactive; NTR1 agonist: inactive; aDG glyco act: inactive

What do the screens show for `CC(=O)Nc1cccc(C(=O)OCc2ccc(C(=O)Oc3ccc(Cl)cc3)cc2)c1`?
TbMetRS inhib: inactive; MC4R barr agon: 13.3; MC4R antagonist: inactive; NTR1 agonist: inactive; aDG glyco act: inactive

What do the screens show for `CC1(c2cc([N+](=O)[O-])cc([N+](=O)[O-])c2)CC(C)(C)N(C(=O)c2ccccc2)c2ccccc21` (centres undefined)?
TbMetRS inhib: inactive; MC4R barr agon: inactive; MC4R antagonist: inactive; H9c2 TAG inh: 91; NTR1 agonist: inactive; aDG glyco act: inactive

Results for O=C(NCCC1=CCCCC1)C(c1ccccc1)c1ccccc1 ?
TbMetRS inhib: inactive; MC4R barr agon: 8.5; MC4R antagonist: inactive; NTR1 agonist: inactive; aDG glyco act: inactive

Results for N#C/C(=C\c1ccc(C(=O)O)cc1)c1ccccn1 ?
TbMetRS inhib: inactive; MC4R barr agon: inactive; MC4R antagonist: inactive; H9c2 TAG inh: inactive; NTR1 agonist: inactive; aDG glyco act: inactive

How did Cc1cccc(C)c1NC(=O)C(c1ccccc1OC(F)(F)F)N1CCC(c2ccccc2)CC1 (centres undefined) do in these assays?
TbMetRS inhib: inactive; aDG glyco act: inactive

What do the screens show for `CCOc1ccc(NC(=O)COc2nsnc2N2CCCCC2)cc1`?
TbMetRS inhib: inactive; MC4R barr agon: 9.0; MC4R antagonist: inactive; NTR1 agonist: inactive; aDG glyco act: inactive

What do the screens show for `O=C(NC(=S)NCCC1=CCCCC1)c1ccc(Br)o1`?
TbMetRS inhib: inactive; MC4R barr agon: inactive; MC4R antagonist: inactive; H9c2 TAG inh: inactive; NTR1 agonist: inactive; aDG glyco act: inactive

How did Cc1c(Cl)ccc2c(C(=O)O)cc(-c3ccccc3)nc12 do in these assays?
TbMetRS inhib: inactive; MC4R barr agon: inactive; MC4R antagonist: inactive; H9c2 TAG inh: inactive; NTR1 agonist: inactive; aDG glyco act: inactive

Results for CCOC(=O)c1c(C)n(OCc2ccccc2)c2ccc3nonc3c12 ?
TbMetRS inhib: inactive; MC4R barr agon: 8.8; MC4R antagonist: inactive; NTR1 agonist: inactive; aDG glyco act: inactive

How did N#C/C(=C/c1ccc(N2CCCCCC2)o1)c1cccc(F)c1 do in these assays?
TbMetRS inhib: inactive; MC4R barr agon: 8.7; MC4R antagonist: inactive; NTR1 agonist: inactive; aDG glyco act: inactive

Results for COc1cc(C(=O)NC2CCN(C)CC2)ccc1Nc1ncc2c(n1)N(C1CCCCC1)CCC(=O)N2C ?
TbMetRS inhib: inactive; MC4R barr agon: inactive; MC4R antagonist: inactive; H9c2 TAG inh: 96.0; aDG glyco act: inactive

How did O=S(=O)(NC1=NCCCCC1)c1ccc(F)cc1F do in these assays?
TbMetRS inhib: inactive; MC4R barr agon: inactive; MC4R antagonist: inactive; H9c2 TAG inh: inactive; NTR1 agonist: inactive; aDG glyco act: inactive

Results for CCOc1ccc(NC(=O)c2ccc(F)c(S(=O)(=O)N3CCCC3)c2)cc1 ?
TbMetRS inhib: inactive; MC4R barr agon: inactive; MC4R antagonist: inactive; H9c2 TAG inh: inactive; aDG glyco act: inactive
